{"data": "Published values from different studies", "MET M1250T": "Hepatocyte growth factor receptor (MET, Homo sapiens, UniProt P08581, M1250T)", "MET Y1235D": "Hepatocyte growth factor receptor (MET, Homo sapiens, UniProt P08581, Y1235D)", "MET": "Hepatocyte growth factor receptor (MET, Homo sapiens, UniProt P08581)", "note": "Protocols differ between the studies behind these lines."}
{"Structure (SMILES)": "COc1cnc(Nc2cccc(S(N)(=O)=O)c2)nc1N1CCN(c2ccccc2)CC1", "target": "MET M1250T", "effect on": "binding", "method": "competition with immobilised ligand", "concentration": "1 µM", "remaining binding [%]": 74}
{"Structure (SMILES)": "N[C@H]1CCN(c2nccc(-c3cnn4ncccc34)n2)C1", "target": "MET Y1235D", "effect on": "binding", "concentration": "1 µM", "remaining binding [%]": 100}
{"Structure (SMILES)": "CCCOc1ccc([C@@H]2[C@@H](C(=O)O)[C@H](c3ccc4c(c3)OCO4)CN2CC(=O)Nc2c(CC)cccc2CC)cc1", "target": "MET M1250T", "effect on": "cell-free assay", "method": "competition with immobilised ligand", "concentration": "1 µM", "remaining binding [%]": 81}
{"Structure (SMILES)": "Cc1cnn2ncc(-c3ccnc(N(C)C)n3)c2c1", "target": "MET", "effect on": "binding", "concentration": "1 µM", "remaining binding [%]": 100}
{"Structure (SMILES)": "CCC(=N\\O)/C(C)=C/c1ccc(F)cc1", "target": "MET", "effect on": "cell-free assay", "method": "competition with immobilised ligand", "concentration": "1 µM", "remaining binding [%]": 88}
{"Structure (SMILES)": "Nc1ncc2c(n1)-c1c([nH]c3ccc(C#CC4CC4)cc13)CCCC2", "target": "MET M1250T", "effect on": "binding", "method": "competition with immobilised ligand", "concentration": "1 µM", "remaining binding [%]": 95}
{"Structure (SMILES)": "O=C(c1ccc(Nc2ncc(Cl)c(-c3ccc(Cl)s3)n2)cc1)N1CCC(N2CCCC2)CC1", "target": "MET M1250T", "effect on": "binding", "method": "competition with immobilised ligand", "concentration": "1 µM", "remaining binding [%]": 6.5}
{"Structure (SMILES)": "CCS(=O)(=O)c1cc2cc(C[C@@](O)(CC(C)(C)c3ccc(F)cc3C(N)=O)C(F)(F)F)[nH]c2cn1", "target": "MET", "effect on": "cell-free assay", "method": "competition with immobilised ligand", "concentration": "1 µM", "remaining binding [%]": 100}
{"Structure (SMILES)": "C[C@H]1CCN(c2nccc(-c3cnn4ncccc34)n2)C1", "target": "MET", "effect on": "binding", "concentration": "1 µM", "remaining binding [%]": 94}
{"Structure (SMILES)": "O=C(NCC1CCOCC1)c1n[nH]cc1NC(=O)c1c(F)cccc1F", "target": "MET Y1235D", "effect on": "binding", "method": "competition with immobilised ligand", "concentration": "1 µM", "remaining binding [%]": 97}
{"Structure (SMILES)": "N#Cc1ccccc1CSc1nnc2c(n1)[nH]c1ccccc12", "target": "MET", "effect on": "binding", "method": "competition with immobilised ligand", "concentration": "10 µM", "remaining binding [%]": 87}
{"Structure (SMILES)": "COc1ccnn2ncc(-c3ccnc(N(C)C)n3)c12", "target": "MET Y1235D", "effect on": "binding", "concentration": "1 µM", "remaining binding [%]": 94}
{"Structure (SMILES)": "O=C(NCCCC1CCCCC1)c1ccc(CNC(=O)c2cnn(-c3ccccc3)c2C(F)(F)F)cc1", "target": "MET Y1235D", "effect on": "cell-free assay", "method": "competition with immobilised ligand", "concentration": "0.1 µM", "remaining binding [%]": 100}
{"Structure (SMILES)": "F[C@@H]1CCN(c2nccc(-c3cnn4ncccc34)n2)C1", "target": "MET", "effect on": "binding", "concentration": "1 µM", "remaining binding [%]": 90}
{"Structure (SMILES)": "CN(C)C(=O)Cn1cc(-c2nc([C@@](C)(c3ccc(-c4cnc(N)nc4)cc3)C3CC3)no2)cn1", "target": "MET M1250T", "effect on": "cell-free assay", "method": "competition with immobilised ligand", "concentration": "1 µM", "remaining binding [%]": 93}
{"Structure (SMILES)": "CN(C)c1ncc(F)c(-c2cnn3ncccc23)n1", "target": "MET", "effect on": "binding", "concentration": "1 µM", "remaining binding [%]": 97}
{"Structure (SMILES)": "O=C(c1ccc(Nc2nccc(-c3cc4ccccc4s3)n2)cc1)N1CCC(N2CCCC2)CC1", "target": "MET Y1235D", "effect on": "binding", "method": "competition with immobilised ligand", "concentration": "1 µM", "remaining binding [%]": 85}
{"Structure (SMILES)": "Cc1nccc(COC(=O)N2C[C@@H]3[C@@H](CNC(=O)c4ccc5[nH]nnc5c4)[C@@H]3C2)n1", "target": "MET Y1235D", "effect on": "cell-free assay", "method": "competition with immobilised ligand", "concentration": "1 µM", "remaining binding [%]": 92}
{"Structure (SMILES)": "CCN1CCN(Cc2ccc(C(=O)Nc3ccc(C)c(Oc4ccc5c(c4)CC(=O)N5)c3)cc2C(F)(F)F)CC1", "target": "MET M1250T", "effect on": "binding", "method": "competition with immobilised ligand", "concentration": "1 µM", "remaining binding [%]": 100}
{"Structure (SMILES)": "O=C(NCCCN1CCOCC1)c1ccc(Nc2nccc(-c3cc4ccccc4s3)n2)cc1", "target": "MET", "effect on": "binding", "method": "competition with immobilised ligand", "concentration": "1 µM", "remaining binding [%]": 100}
{"Structure (SMILES)": "CN(C)C(=O)Cn1cc(-c2nc(C3(c4ccc(-c5cnc(N)nc5)cc4)CC3)no2)cn1", "target": "MET", "effect on": "cell-free assay", "method": "competition with immobilised ligand", "concentration": "1 µM", "remaining binding [%]": 73}
{"Structure (SMILES)": "CN(C)c1nccc(-c2cnc3ncccn23)n1", "target": "MET Y1235D", "effect on": "binding", "concentration": "1 µM", "remaining binding [%]": 76}
